Measurements published in ChEMBL document CHEMBL4229571, “Development of 13H-benzo[f]chromeno[4,3-b][1,7]naphthyridines and their salts as potent cytotoxic agents and topoisomerase I/IIα inhibitors” (2018).
Several values for one entry are separate records, joined by “and”; a condition that tells them apart may be missing. Equal values may be shown once. Blank lines part the entries; values can stand above or below the compound they belong to.

How the values were obtained:
[1] = target: T1, DNA topoisomerase 1 (Homo sapiens) (UniProt P11387); assay: Inhibition of recombinant human DNA topoisomerase 1 at 100 uM using supercoiled pBR322 DNA as substrate after 30 mins by densitometric analysis relative to control
T1 sequence (whole entry): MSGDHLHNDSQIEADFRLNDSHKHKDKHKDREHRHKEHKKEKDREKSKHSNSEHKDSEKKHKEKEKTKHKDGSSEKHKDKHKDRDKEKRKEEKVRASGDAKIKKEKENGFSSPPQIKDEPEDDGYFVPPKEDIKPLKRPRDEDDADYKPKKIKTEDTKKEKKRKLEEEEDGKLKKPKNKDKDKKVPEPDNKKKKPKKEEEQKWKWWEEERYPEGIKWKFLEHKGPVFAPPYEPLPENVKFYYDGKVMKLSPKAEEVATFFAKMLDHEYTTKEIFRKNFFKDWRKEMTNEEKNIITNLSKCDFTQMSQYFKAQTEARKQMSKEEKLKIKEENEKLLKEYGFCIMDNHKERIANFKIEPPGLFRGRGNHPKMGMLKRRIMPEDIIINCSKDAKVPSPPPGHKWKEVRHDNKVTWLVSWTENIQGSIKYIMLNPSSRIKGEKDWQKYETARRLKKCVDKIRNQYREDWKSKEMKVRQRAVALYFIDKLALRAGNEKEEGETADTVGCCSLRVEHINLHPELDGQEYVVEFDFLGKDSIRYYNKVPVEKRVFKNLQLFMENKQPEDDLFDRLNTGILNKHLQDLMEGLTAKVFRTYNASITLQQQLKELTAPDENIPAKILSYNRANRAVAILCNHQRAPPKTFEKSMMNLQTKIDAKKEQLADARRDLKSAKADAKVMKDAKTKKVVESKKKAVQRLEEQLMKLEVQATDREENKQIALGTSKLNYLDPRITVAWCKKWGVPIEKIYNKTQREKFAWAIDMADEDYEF
In short: (§1)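 Relaxation of 100 ng supercoiled pBR322 by 1 unit recombinant human topo I, 37 °C for 30 min, in 10 mM Tris-HCl pH 7.9, 150 mM NaCl, 0.1% BSA, 1 mM spermidine, 5% glycerol. Stopped with sarcosyl solution, run on 1% agarose/TAE at 15 V for 7 h, ethidium bromide stained, bands quantified by densitometry. Camptothecin as positive control. Compounds first screened at 100 μM; those over 30% inhibition retested at 20 μM.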

[2] = target: DNA topoisomerase 2-alpha (Homo sapiens) (UniProt P11388); assay: Inhibition of recombinant human DNA topoisomerase 2-alpha at 100 uM using supercoiled pBR322 DNA as substrate after 30 mins by densitometric analysis relative to control
In short: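 200 ng supercoiled pBR322 with 4 units human topo IIα, 30 min at 30 °C, in 10 mM Tris–HCl pH 7.9, 50 mM NaCl, 5 mM MgCl2, 1 mM EDTA, 1 mM ATP, 15 μg/mL BSA. Stopped with EDTA, run on 1% agarose/TAE at 60 V for 1 h, bands quantified by densitometry. Etoposide as positive control. Screening at 100 μM; above 30% inhibition, retested at 20 μM.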

[3] = tested on: NUGC-3; assay: Cytotoxicity against human NUGC3 cells assessed as growth inhibition after 72 hrs by SRB assay; format: functional
In short: (§2)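 SRB assay per NCI protocol: 2 × 10^3 cells/well seeded, compounds in DMSO/media added next day (day 0) in quadruplicate at 1 nM–10 μM final, DMSO <0.1%. After 72 h, TCA fixation overnight at 4°C, 0.4% SRB 1 h, dye dissolved in 10 mM Tris, A690 read; day 0 absorbance subtracted. GI50 = concentration giving 50% drop in net growth, mean of three experiments.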

[4] = tested on: PC-3; assay: Cytotoxicity against human PC3 cells assessed as growth inhibition after 72 hrs by SRB assay; format: functional; in short: as §2
[5] = tested on: HCT-15; assay: Cytotoxicity against human HCT15 cells assessed as growth inhibition after 72 hrs by SRB assay; format: functional; in short: as §2
[6] = tested on: MDA-MB-231; assay: Cytotoxicity against human MDA-MB-231 cells assessed as growth inhibition after 72 hrs by SRB assay; format: functional; in short: as §2
[7] = tested on: NCI-H23; assay: Cytotoxicity against human NCI-H23 cells assessed as growth inhibition after 72 hrs by SRB assay; format: functional; in short: as §2
[8] = tested on: ACHN; assay: Cytotoxicity against human ACHN cells assessed as growth inhibition after 72 hrs by SRB assay; format: functional; in short: as §2
[9] = target: T1, DNA topoisomerase 1 (Homo sapiens); assay: Potency index, ratio of test compound activity to camptothecin activity for recombinant human DNA topoisomerase 1 at 100 uM
[10] = target: T1, DNA topoisomerase 1 (Homo sapiens); assay: Inhibition of recombinant human DNA topoisomerase 1 at 20 uM using supercoiled pBR322 DNA as substrate after 30 mins by densitometric analysis relative to control; in short: as §1

Chain of DNA topoisomerase 2-alpha (Homo sapiens) (P11388 whole entry): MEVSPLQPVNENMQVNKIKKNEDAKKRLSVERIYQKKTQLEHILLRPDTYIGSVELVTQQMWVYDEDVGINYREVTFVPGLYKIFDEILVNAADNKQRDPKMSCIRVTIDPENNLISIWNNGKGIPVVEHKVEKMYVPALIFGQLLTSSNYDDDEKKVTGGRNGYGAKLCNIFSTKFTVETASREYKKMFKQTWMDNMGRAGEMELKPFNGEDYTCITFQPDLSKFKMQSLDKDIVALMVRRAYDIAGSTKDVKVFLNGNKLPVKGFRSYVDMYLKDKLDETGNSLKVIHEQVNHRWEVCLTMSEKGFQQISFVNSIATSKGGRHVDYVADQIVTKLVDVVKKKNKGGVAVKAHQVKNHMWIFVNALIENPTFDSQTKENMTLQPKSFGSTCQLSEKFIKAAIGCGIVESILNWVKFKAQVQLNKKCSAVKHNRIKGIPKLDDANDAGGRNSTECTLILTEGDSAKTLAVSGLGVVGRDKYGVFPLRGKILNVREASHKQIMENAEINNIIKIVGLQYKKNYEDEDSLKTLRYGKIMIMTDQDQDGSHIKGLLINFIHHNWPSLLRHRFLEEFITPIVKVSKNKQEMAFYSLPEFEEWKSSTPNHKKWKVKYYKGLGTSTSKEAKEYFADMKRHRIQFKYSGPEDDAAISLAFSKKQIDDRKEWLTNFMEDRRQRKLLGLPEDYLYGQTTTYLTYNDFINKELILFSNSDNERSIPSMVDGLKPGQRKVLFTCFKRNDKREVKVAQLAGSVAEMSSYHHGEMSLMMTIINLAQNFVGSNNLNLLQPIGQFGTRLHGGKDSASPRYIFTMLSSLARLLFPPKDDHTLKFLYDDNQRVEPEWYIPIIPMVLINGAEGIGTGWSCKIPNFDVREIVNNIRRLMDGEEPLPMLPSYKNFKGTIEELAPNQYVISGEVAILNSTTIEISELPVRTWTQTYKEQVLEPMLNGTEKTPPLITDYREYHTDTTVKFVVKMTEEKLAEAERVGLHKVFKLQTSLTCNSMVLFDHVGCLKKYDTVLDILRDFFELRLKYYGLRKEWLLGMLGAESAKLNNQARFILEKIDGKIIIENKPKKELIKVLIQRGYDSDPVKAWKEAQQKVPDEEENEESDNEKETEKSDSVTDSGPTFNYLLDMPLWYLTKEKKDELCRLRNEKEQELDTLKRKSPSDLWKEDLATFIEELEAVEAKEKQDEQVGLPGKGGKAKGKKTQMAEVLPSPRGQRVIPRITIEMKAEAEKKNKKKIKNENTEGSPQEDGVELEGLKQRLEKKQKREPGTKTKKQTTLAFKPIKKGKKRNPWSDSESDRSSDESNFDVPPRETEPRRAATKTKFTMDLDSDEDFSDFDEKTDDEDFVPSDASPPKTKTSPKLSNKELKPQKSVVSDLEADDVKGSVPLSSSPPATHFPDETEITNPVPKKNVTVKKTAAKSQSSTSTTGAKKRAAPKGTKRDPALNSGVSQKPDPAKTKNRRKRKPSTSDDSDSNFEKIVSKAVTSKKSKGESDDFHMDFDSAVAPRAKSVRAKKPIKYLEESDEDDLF

inhibition [1]: 14.4% and 10.2%
inhibition [2]: 0% and 23.5%
Structure (SMILES): COc1cccc2c1OCc1c-2nc2cnc3ccccc3c2c1C [listing 1 of 3 here]

Structure (SMILES): Cc1c2c(nc3cnc4ccccc4c13)-c1cc(Cl)ccc1OC2
GI50 ([3]; Homo sapiens, NUGC-3, 72 h): > 10000 nM
GI50 ([4]; Homo sapiens, PC-3, 72 h): > 10000 nM
GI50 ([5]; Homo sapiens, HCT-15, 72 h): > 10000 nM
GI50 ([6]; Homo sapiens, MDA-MB-231, 72 h): > 10000 nM
GI50 ([7]; Homo sapiens, NCI-H23, 72 h): > 10000 nM
GI50 ([8]; Homo sapiens, ACHN, 72 h): > 10000 nM

Structure (SMILES): Cc1c2c(nc3cnc4ccccc4c13)-c1cc(C(C)(C)C)cc(C(C)(C)C)c1OC2
GI50 ([3]; Homo sapiens, NUGC-3, 72 h): > 10000 nM
GI50 ([4]; Homo sapiens, PC-3, 72 h): > 10000 nM
GI50 ([5]; Homo sapiens, HCT-15, 72 h): > 10000 nM
GI50 ([6]; Homo sapiens, MDA-MB-231, 72 h): > 10000 nM
GI50 ([7]; Homo sapiens, NCI-H23, 72 h): > 10000 nM
GI50 ([8]; Homo sapiens, ACHN, 72 h): > 10000 nM

Structure (SMILES): Clc1ccc2c(c1)-c1nc3cnc4ccccc4c3cc1CO2 [listing 1 of 3 here]
GI50 [3]: 1160 nM
GI50 [4]: 1670 nM
GI50 [5]: 1090 nM
GI50 [6]: 1050 nM
GI50 [7]: 900 nM
GI50 [8]: 1080 nM

Structure (SMILES): Cc1c2c(nc3cnc4ccccc4c13)-c1cc(F)ccc1OC2
GI50 ([3]; Homo sapiens, NUGC-3, 72 h): > 10000 nM
GI50 ([4]; Homo sapiens, PC-3, 72 h): > 10000 nM
GI50 ([5]; Homo sapiens, HCT-15, 72 h): > 10000 nM
GI50 ([6]; Homo sapiens, MDA-MB-231, 72 h): > 10000 nM
GI50 ([7]; Homo sapiens, NCI-H23, 72 h): > 10000 nM
GI50 ([8]; Homo sapiens, ACHN, 72 h): > 10000 nM

Structure (SMILES): COc1cccc2c1OCc1c-2nc2cnc3ccccc3c2c1C [listing 2 of 3 here]
GI50 [3]: 1560 nM
GI50 [4]: 2060 nM
GI50 [5]: 1290 nM
GI50 [6]: 1670 nM
GI50 [7]: 2390 nM
GI50 [8]: 2010 nM

Structure (SMILES): Cc1c2c(nc3cnc4ccccc4c13)-c1cc(Cl)cc(Cl)c1OC2
GI50 ([3]; Homo sapiens, NUGC-3, 72 h): > 10000 nM
GI50 ([4]; Homo sapiens, PC-3, 72 h): > 10000 nM
GI50 ([5]; Homo sapiens, HCT-15, 72 h): > 10000 nM
GI50 ([6]; Homo sapiens, MDA-MB-231, 72 h): > 10000 nM
GI50 ([7]; Homo sapiens, NCI-H23, 72 h): > 10000 nM
GI50 ([8]; Homo sapiens, ACHN, 72 h): > 10000 nM

Structure (SMILES): Cc1c2c(nc3cnc4ccccc4c13)-c1c(ccc3ccccc13)OC2
GI50 ([3]; Homo sapiens, NUGC-3, 72 h): > 10000 nM
GI50 ([4]; Homo sapiens, PC-3, 72 h): > 10000 nM
GI50 ([5]; Homo sapiens, HCT-15, 72 h): > 10000 nM
GI50 ([6]; Homo sapiens, MDA-MB-231, 72 h): > 10000 nM
GI50 ([7]; Homo sapiens, NCI-H23, 72 h): > 10000 nM
GI50 ([8]; Homo sapiens, ACHN, 72 h): > 10000 nM

inhibition [1]: 1.7% and 12.3%
inhibition [2]: 0%
Structure (SMILES): Clc1ccc2c(c1)-c1nc3cnc4ccccc4c3cc1CO2 [listing 2 of 3 here]

Structure (SMILES): Fc1ccc2c(c1)-c1nc3cnc4ccccc4c3cc1CO2 [listing 1 of 2 here]
GI50 ([3]; Homo sapiens, NUGC-3, 72 h): 1850 nM
GI50 [4]: 2790 nM
GI50 ([5]; Homo sapiens, HCT-15, 72 h): 2200 nM
GI50 ([6]; Homo sapiens, MDA-MB-231, 72 h): 2200 nM
GI50 ([7]; Homo sapiens, NCI-H23, 72 h): 1870 nM
GI50 [8]: 3200 nM

Ratio [9]: 1.32
inhibition [10]: 4.2%
inhibition [2]: 14.5% and 12.2%
Structure (SMILES): Fc1ccc2c(c1)-c1nc3cnc4ccccc4c3cc1CO2 [listing 2 of 2 here]

Structure (SMILES): c1ccc2c3c(ccc2c1)OCc1cc2c(cnc4ccccc42)nc1-3
GI50 ([3]; Homo sapiens, NUGC-3, 72 h): > 10000 nM
GI50 ([4]; Homo sapiens, PC-3, 72 h): > 10000 nM
GI50 ([5]; Homo sapiens, HCT-15, 72 h): > 10000 nM
GI50 ([6]; Homo sapiens, MDA-MB-231, 72 h): > 10000 nM
GI50 ([7]; Homo sapiens, NCI-H23, 72 h): > 10000 nM
GI50 ([8]; Homo sapiens, ACHN, 72 h): > 10000 nM

Structure (SMILES): Clc1ccc2c(c1)-c1nc3cnc4ccccc4c3cc1CO2 [listing 3 of 3 here]
GI50 ([3]; Homo sapiens, NUGC-3, 72 h): 2210 nM
GI50 ([4]; Homo sapiens, PC-3, 72 h): 1500 nM
GI50 ([5]; Homo sapiens, HCT-15, 72 h): 1570 nM
GI50 [6]: 2720 nM
GI50 ([7]; Homo sapiens, NCI-H23, 72 h): 1180 nM
GI50 [8]: 2560 nM

Structure (SMILES): COc1cccc2c1OCc1c-2nc2cnc3ccccc3c2c1C [listing 3 of 3 here]
GI50 ([3]; Homo sapiens, NUGC-3, 72 h): 2620 nM
GI50 ([4]; Homo sapiens, PC-3, 72 h): 1610 nM
GI50 ([5]; Homo sapiens, HCT-15, 72 h): 1790 nM
GI50 ([6]; Homo sapiens, MDA-MB-231, 72 h): 1520 nM
GI50 ([7]; Homo sapiens, NCI-H23, 72 h): 1560 nM
GI50 ([8]; Homo sapiens, ACHN, 72 h): 2190 nM
